Assay outcomes: PubChem BioAssay, several laboratories
Hits are enriched below; roughly 1.5% of the tested compounds scored in any of these assays.
PG9 Ab binder: binds the HIV-1 gp120 antibody PG9; TR-FRET gp120-PG9 antibody binding; inhibition, % at 6.7 µM; 360,000 compounds, 0.43% hits; AID 624416; in the data active means inhibition above about 8.5%
Rev-erbA mod: modulates human Rev-erb alpha binding to DNA. P20393. Rev-erbα–FITC-DNA binding, fluorescence polarization, 90 min. activity, % at 10 µM. 370,000 compounds, 0.79% hits. AID 1259318;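 active means activity above about 14%, limit read from the data; passing the limit was not always enough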;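 further: 0% = DMSO wells with 35 nM protein and 100% = DMSO wells with 750 nM protein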
Target sequence (P20393 whole entry, looked up): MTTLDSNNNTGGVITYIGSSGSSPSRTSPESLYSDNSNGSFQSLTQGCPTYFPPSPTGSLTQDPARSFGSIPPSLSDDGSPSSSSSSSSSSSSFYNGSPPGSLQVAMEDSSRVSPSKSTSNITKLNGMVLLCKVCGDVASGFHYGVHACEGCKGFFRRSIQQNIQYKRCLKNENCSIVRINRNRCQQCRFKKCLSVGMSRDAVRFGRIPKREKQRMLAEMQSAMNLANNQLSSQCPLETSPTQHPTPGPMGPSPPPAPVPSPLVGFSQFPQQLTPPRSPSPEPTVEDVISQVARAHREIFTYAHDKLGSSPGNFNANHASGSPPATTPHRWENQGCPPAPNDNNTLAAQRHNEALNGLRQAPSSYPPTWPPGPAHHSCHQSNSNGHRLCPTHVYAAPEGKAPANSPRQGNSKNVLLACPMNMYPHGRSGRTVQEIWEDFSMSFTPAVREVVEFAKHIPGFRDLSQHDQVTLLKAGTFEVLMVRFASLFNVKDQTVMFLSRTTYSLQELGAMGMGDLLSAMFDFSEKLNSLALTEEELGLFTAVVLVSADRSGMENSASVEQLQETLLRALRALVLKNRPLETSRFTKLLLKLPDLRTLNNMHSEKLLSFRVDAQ
NR2E3 ag-1: agonists of human nuclear receptor NR2E3; Q9Y5X4; inhibition of corepressor binding, % at 4.78 µM; 320,000 compounds, 0.12% hits; GST-NR2E3/biotin-RetCOR TR-FRET, 1536-well;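 active means percent inhibition above the cutoff of mean plus 3 SD of all tested compounds, set per screening campaign, cut at about 20% in these data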;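 further: 0% = DMSO wells and 100% = biotin wells as full block of FRET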
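System: GST-tagged NR2E3 plus biotinylated RetCOR corepressor; Buffer or medium: pH 7.5 Tris-based buffer; Probe or stimulus: RetCOR corepressor, biotinylated, 7 nM; Doses: compound at 4.8 µM, single dose; Schedule: 5 h incubation at 4 °C; Technique: time-resolved FRET; Evaluation: percent inhibition of TR-FRET ratio; Replication: one well per compound, singlicate testing.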
NR2E3 ag-2: activates human NR2E3 receptor; inhibition of corepressor binding, % at 3.98 µM; Q9Y5X4; CHO-S Gal4-NCOR/VP16-NR2E3 two-hybrid, luciferase; 360,000 compounds, 0.35% hits;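 active means inhibition above the mean of all tested compounds plus 3 SD, cut at about 70% in these data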;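 further: 0% = DMSO with NR2E3 transfected cells and 100% = cells lacking NR2E3 construct; higher means lower luciferase signal from less NR2E3 corepressor binding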
Rev-erbA confirm: Rev-erb alpha (human) modulation, hit confirmation | 3,000 compounds, 61% hits | AID 1259319 | shares compounds with Rev-erbA mod | Rev-erb alpha FITC-DNA binding, fluorescence polarization, 90 min | activation, % at 25 µM;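 active means activation at or above a set limit, or at least 3 SD above the negative control mean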;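 further: 0% = 35 nM protein with DMSO and 100% = 750 nM protein high control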
RORg counter: affects RORgamma DNA binding in a Rev-erb alpha counter-screen | 910 compounds, 8% hits | shares compounds with Rev-erbA mod | purified RORgamma protein-FITC-DNA binding, fluorescence polarization | IC50, µM;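 active means Compounds whose fitted half-maximal concentration for disrupting protein-DNA binding is below 10 micromolar; the record names Rev-erb in its text, so the target is in doubt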
* marks the source's active call; other numbers are inactive results; nt = not tested or not shown.

SMILES	PG9 Ab binder	Rev-erbA mod	NR2E3 ag-1	NR2E3 ag-2	Rev-erbA confirm	others
CCOC(=O)c1sc(Nc2nc(C)cc(OC)n2)nc1C	2	15*	-3	7	6
Cc1ccccc1C(=O)NN(C)c1nc2ccccc2nc1C(F)(F)F	-1	36*	-1	-28	31*
C=CCN=C1NC(c2ccc(Cl)cc2)C(C(=O)OC)=C(C)N1Cc1cccc(C(F)(F)F)c1 (stereo not given)	-1	0	nt	nt	nt
COc1ccc(Oc2nnc(-c3ccc(C)cc3)c3ccccc23)cc1	2	27*	3	7	15
N#Cc1c(NC(=O)CSc2nc3c(c(C(F)(F)F)n2)CCc2ccccc2-3)sc2c1CCCC2	1	40*	-1	-8	23*
COC(=O)C1CN(Cc2cn(Cc3ccc(C)cc3)nn2)CCS(=O)(=O)N1Cc1ccc(Cl)cc1 (stereo not given)	nt	0	nt	nt	nt
CC/C(=N/NC(=O)c1ccc(Br)cc1)c1ccc(OCCN2CCOCC2)cc1	-1	0	-2	-14	nt
Nc1nc(-c2ccccc2)c(N=Nc2ccccc2Cl)s1	-2	30*	0	-18	27*
COc1ccc(-c2c(C#Cc3ccsc3)c3cc(-c4ccc(C(N)=O)cc4)ccc3n2C)cc1	-1	-2	nt	13	nt
COc1ccc(-n2nc(C(=O)NCC(=O)NCc3ccc(F)cc3)c3ccccc3c2=O)c(OC)c1	0	27*	nt	-43	2
CCOc1cc2[nH]c(=S)n(C3CCN(Cc4ccccc4)CC3)c(=O)c2cc1OCC	1	10	2	-12	nt
COc1ccc(NC(=O)CSc2nc3ccccc3cc2Cc2ccccc2)cc1	4	27*	8	-1	22*
CN(C)c1ccc(N=Nc2ccccc2C(=O)OCC(=O)N(C)c2ccccc2)cc1	-2	22*	0	-31	23*
COc1cc2c3nnc(-c4ccccc4)c-3cn(Cc3ccc(F)cc3)c2cc1OC	0	23*	0	9	0
CCOC(=O)/C(C#N)=C/Nc1cc(C(=O)OCC)cc2c(OC)c(OC)ccc12	1	31*	nt	-4	-2
NCCNC(=O)c1c(O)c2cccc3c2n(c1=O)CCC3	1	-5	nt	-61	nt
COC(=O)Cn1c(=NC(=O)c2ccc(S(=O)(=O)N3CCc4ccccc4C3)cc2)sc2cc(OC)ccc21	7	39*	3	-9	2
NS(=O)(=O)c1ccc(CCNc2nc3c(-c4cccc(F)c4)nnn3c3ccccc23)cc1	-1	82*	2	3	83*	RORg counter=>40
COc1nc(-c2ccc(C)cc2)ccc1-c1noc(-c2ccco2)n1	1	0	11	-44	nt
COc1ccc(C(C)c2cn(C)c3ccccc23)cc1 (stereo not given)	nt	2	nt	nt	nt
c1ccc(-c2nnc3sc(-c4csc5c4CCCC5)nn23)cc1	-3	1	0	-47	nt
O=C(O)c1cccc(Nc2nc(Nc3ccccc3)nc(N3CCCC3)n2)c1	0	0	2	-6	nt
CCOC(=O)[C@@]12CCC3=C1N(CCC3)C(=O)[C@H](CC(=O)N1CCN(C(=O)C3CC3)CC1)C2	nt	-1	nt	nt	nt
CCc1nnc(NC(=O)c2ccc(COc3ccc(C)cc3)o2)s1	-1	1	-3	-13	nt
O=C1c2ccc(-c3ccc(F)cc3OCc3ccccc3)cc2S(=O)(=O)c2cccc(C(=O)N3CCN(c4ncc(Br)cn4)CC3)c21	0	75*	nt	24	66*
SMILES	PG9 Ab binder	Rev-erbA mod	NR2E3 ag-1	NR2E3 ag-2	Rev-erbA confirm	others
Fc1ccc(-c2nc3ccc(Br)cn3c2Cc2cccc(Cl)c2)cc1	5	28*	nt	-22	14*
C=C(C)CSc1nc(N)c(C#N)c(-c2ccc(C)cc2)c1C#N	-2	24*	6	-30	18*
O=C(O)CSc1nc2c(cnn2-c2ccccc2)c(=O)n1-c1ccc(Br)cc1	-2	-1	2	-11	nt
COC(=O)[C@]1(Cc2ccccc2)N[C@H](c2ccc(-c3cccc(Cl)c3)c(OC)c2)[C@@H]2C(=O)N(C)C(=O)[C@@H]21	-4	25*	nt	7	17*
O=C(c1cnn2c(C(F)(F)F)cc(-c3ccccc3)nc12)N1CCCCC1c1cccnc1 (stereo not given)	-1	-7	3	0	nt
Fc1cccc2sc(Nc3nc4cc5c(cc4s3)OCO5)nc12	0	19	2	-190	nt
